Source: ChEMBL document CHEMBL1955811, “Inhibition of colony-stimulating-factor-1 signaling in vivo with the orally bioavailable cFMS kinase inhibitor GW2580” (Proc Natl Acad Sci U S A, 2005)
Calls of active or inactive are those of the source. The calls are words filed in the database; no cut-off is given here.

Experiments:
[1] = system: Mus musculus; test: Inhibition of thioglycolate-induced macrophage influx into peritoneal cavity in mouse at 20 mg/kg, po BID starting 1 hr before thioglycolate challenge for 4 days; assay type: functional
Summary of the method: (§1)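 Female C3H/HEN mice (22-26 g) were dosed orally with compound suspended in 0.5% hydroxypropylmethylcellulose/0.1% Tween 80 (0.2 ml per mouse). Thioglycolate (1.5 ml) was injected i.p. on day 0. On day 4, the peritoneum was lavaged with 5 ml cold PBS containing 40 units/ml heparin, and cells were counted by hemocytometer in 0.1% crystal violet. Data are mean ± SEM; Dunnett's test.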

[2] = system: NFS-60; test: Antitumor activity in mouse M-NFS-60 cells allografted in po dosed CD-1 nude mouse assessed as inhibition of tumor cell growth in peritoneal cavity compound starting 1 hr before challenge twice a day for 4 days measured after 4 days; assay type: functional, organism-based
Summary of the method: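 CD-1 nude female mice (22-26 g); 1 × 10^7 M-NFS-60 cells in PBS injected i.p. Oral dosing b.i.d. at 20 and 80 mg/kg as a suspension in 0.5% hydroxypropylmethylcellulose/0.1% Tween 80 (0.2 ml per mouse), starting 1 h before cell injection. Peritoneal cells recovered by cold PBS-heparin lavage on day 4 and counted by hemocytometer after crystal violet dilution. Mean ± SEM; Dunnett's test.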

[3] = Inhibition of human GST-tagged PKA using biotin-(6-amino caproic acid)-LRRASLGKKK-amide as substrate after 70 mins by scintillation proximity assay
Summary of the method: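 Catalytic domains of human kinases expressed, isolated and assayed with ATP and the appropriate peptide substrate. Compound tested as a 10- to 12-point dose-response with a top concentration of 20 μM.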

[4] = system: Mus musculus; test: Inhibition of thioglycolate-induced macrophage influx into peritoneal cavity in mouse at 80 mg/kg, po BID starting 1 hr before thioglycolate challenge for 4 days; assay type: functional; summary of the method: as §1
[5] = organism: Rattus norvegicus; test: Inhibition of PTH-induced Wistar rat calvarial bone degradation assessed as reduction in DPPD level in media at 1 to 100 uM after 48 hrs; assay type: functional
Summary of the method: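 Rat calvaria incubated with PTH plus compound for two consecutive 48-h periods. Medium from the second period assayed for deoxypyridinoline crosslinks (DPPD).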

[6] = system: PBMC; test: Effect on LPS-induced IL-6 production in human PBMC at 0.03906 to 20 uM preincubated for 30 mins before LPS stimulation measured after 20 hrs by ELISA; assay type: functional, cell-based
[7] = system: Peritoneal macrophage cell; test: Effect on LPS-induced TNF production in mouse intraperitoneal macrophages pretreated with CSF-1 at 0.03906 to 20 uM compound incubated for 30 mins before LPS stimulation measured after 20 hrs by ELISA; assay type: functional, cell-based
[8] = system: Monocyte; test: Effect on LPS-induced IL-6 production in human monocytes at 0.03906 to 20 uM preincubated for 30 mins before LPS stimulation measured after 20 hrs by ELISA; assay type: functional, cell-based
[9] = system: Peritoneal macrophage cell; test: Effect on LPS-induced IL-6 production in mouse intraperitoneal macrophages pretreated with CSF-1 at 0.03906 to 20 uM compound incubated for 30 mins before LPS stimulation measured after 20 hrs by ELISA; assay type: functional, cell-based
[10] = system: Monocyte; test: Effect on LPS-induced PGE2 production in human monocytes at 0.03906 to 20 uM preincubated for 30 mins before LPS stimulation measured after 20 hrs by ELISA; assay type: functional, cell-based
[11] = system: Mus musculus; test: Inhibition of LPS-stimulated TNF production in mouse at 40 mg/kg, po administered 0.5 hr before LPS challenge measured […] after LPS challenge; assay type: functional
[12] = Growth inhibition of CSF1-stimulated mouse M-NFS-60 cells after 3 days by spectrophotometry; assay type: functional; details: NFS-60, 72 h
Summary of the method: (§2)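 Cells cultured so that added serum or growth factor gave linear growth. Compound tested as a 10- to 12-point dose-response with a top concentration of 20 μM.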

[13] = system: Mus musculus; test: Inhibition of LPS-stimulated IL-6 production in CSF-1 primed mouse at 40 mg/kg, po administered 4.5 hr before LPS challenge and CSF-1 priming measured […] after LPS challenge; assay type: functional
[14] = system: Mus musculus; test: Inhibition of LPS-stimulated TNF production in CSF-1 primed mouse at 20 to 80 mg/kg, po administered 4.5 hr before LPS challenge and CSF-1 priming measured […] after LPS challenge; assay type: functional, organism-based
[15] = system: Monocyte; test: Inhibition of CSF-1-stimulated growth of freshly isolated human monocytes at 1 uM preincubated for 30 mins before inducer addition measured after 5 days by WST-1 method; assay type: functional; details: read-out: GI
[16] = Protein binding in cell-culture media with rat plasma at 3 uM; assay type: ADME, cell-free; details: read-out: PB (converted)
Summary of the method: (§3)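 Compound at 3 μM was added to triplicate samples and incubated 1 h at 37°C. Samples were centrifuged through a 30,000-MW filter (1,500 × g, 15 min, 4°C). Percent bound was calculated from compound concentrations in the filtrate and retentate.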

[17] = Cmax in mouse at 80 mg/kg, po; assay type: ADME, organism-based; design: dose 80 mg/kg, route oral; details: in vivo
Summary of the method: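 Female mice given single oral doses (20 or 80 mg/kg) in 0.5% HPMC/0.1% Tween 80. Three mice killed with CO2 per time point; plasma extracted with isopropyl alcohol/acetonitrile, then vortexed, sonicated and centrifuged. Quantified by LC/MS (APCI positive mode, multiple-reaction monitoring) against a standard curve prepared in plasma.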

[18] = system: NFS-60; test: Growth inhibition of CSF1-stimulated mouse M-NFS-60 cells at 0.7 uM after 3 days by spectrophotometry; assay type: functional
[19] = system: Osteoclast; test: Inhibition of human osteoclast degradation of bone assessed as bone slice resorbed at 1 uM after 3 days by immunocytochemistry (reference value: 26.6 +/- 4.7 %); assay type: functional; details: 72 h
[20] = system: Osteoclast; test: Inhibition of human osteoclast degradation of bone assessed as reduction in actin ring formation per cm2 of bone at 3 uM after 3 days by immunocytochemistry (reference value: 1546 +/- 232 /cm2 of bone); assay type: functional
[21] = system: Macrophage; test: Effect on LPS-induced TNF production in CSF-1-stimulated human macrophages at 0.03906 to 20 uM preincubated for 30 mins before LPS stimulation measured after 20 hrs by ELISA; assay type: functional, cell-based
[22] = system: Mus musculus; test: Inhibition of thioglycolate-induced macrophage influx into peritoneal cavity in mouse at 20 to 80 mg/kg, po BID; assay type: functional, organism-based; details: TDE = time-dependent effect; summary of the method: as §1
[23] = system: NCI-N87; test: Growth inhibition of serum-stimulated human NCI-N87 cells after 3 days by spectrophotometry; assay type: functional, cell-based; details: NCI-N87, 72 h; summary of the method: as §2
[24] = system: PBMC; test: Effect on LPS-induced PGE2 production in human PBMC at 0.03906 to 20 uM preincubated for 30 mins before LPS stimulation measured after 20 hrs by ELISA; assay type: functional, cell-based
[25] = system: Osteoclast; test: Inhibition of human osteoclast degradation of bone assessed as reduction in 23C6(+) cells with more than 3 nuclei per cm2 of bone at 1 uM after 3 days by immunocytochemistry (reference value: 854 +/- 122 cells/cm2 of bone); assay type: functional
[26] = system: Osteoclast; test: Inhibition of human osteoclast degradation of bone assessed as reduction in 23C6(+) cells with more than 3 nuclei per cm2 of bone at 3 uM after 3 days by immunocytochemistry (reference value: 854 +/- 122 cells/cm2 of bone); assay type: functional
[27] = Protein binding in cell-culture media with 10% fetal calf serum at 3 uM; assay type: ADME, cell-free, Bos taurus; details: cattle, read-out: PB (converted); summary of the method: as §3

With `COc1ccc(COc2ccc(Cc3cnc(N)nc3N)cc2OC)cc1` [GW632580X] the inhibition in vivo at 20 mg/kg [1] was 17%, the “growth inhibition (GI)” value [2] was “Dose-dependent effect” and the IC50 [3] was > 10 µM. The inhibition in vivo at 80 mg/kg [4] was 25%, the inhibition [5] was “Active” and the Activity [6] was “inactive”. For the same compound, the Activity [7] was “inactive”, the Activity [8] was “inactive” and the Activity [9] was “inactive”. The Activity [10] was “inactive”, the inhibition in vivo at 40 mg/kg [11] was 68% and the IC50 [12] was 330 nM. The inhibition in vivo at 40 mg/kg [13] was 49%, the inhibition [14] was “Active” and the inhibition of growth at 1 µM [15] was 100%. The fraction unbound at 3 µM [16] was 0.05, the Cmax [17] was 400 nM and the “growth inhibition (GI)” value [18] was “Active”. The bone resorption (%) at 1 µM [19] was 3.3%, the Activity [20] was 148 /cm2 and the Activity [21] was “inactive”. The inhibition [22] was “tde”, the IC50 [23] was > 30 µM and the Activity [24] was “inactive”. The Activity [25] was 244 /cm2, the Activity [26] was 120 /cm2 and the fraction unbound at 3 µM [27] was 0.76.
